Results on six compounds are retold here after ChEMBL document CHEMBL4342497, “Design, Synthesis, and Conformation-Activity Study of Unnatural Bridged Bicyclic Depsipeptides as Highly Potent Hypoxia Inducible Factor-1 Inhibitors and Antitumor Agents” (J Med Chem, 2020).

The source made the active and inactive calls. No cut-off for these calls is given here.

A short description of test [1]: Inhibition of HIF1 (unknown origin) expressed in HEK293 cells assessed as reduction in hypoxia-induced HIF1 activation pre-incubated for 1 hrs before hypoxia exposure for 24 hrs by luciferase reporter gene assay. Format: cell-based. The conditions noted are these: Homo sapiens. An outline of the steps:
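HEK293 cells stably carrying HRE reporter plasmid p2.1, seeded at 8.0×10^4 per well and grown 24 h in normoxia. Medium changed to fresh medium with 0.25% DMSO and a range of compound concentrations for 1 h, then 24 h at 1% O2 or normoxia. Luciferase activity normalised to protein content. IC50 as mean ± SD, n = 3.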

Test [2] concerns MCF7. Briefly: Inhibition of hypoxia-induced HIF1 protein expression in human MCF7 cells incubated for 16 hrs by Western blot analysis. Format: functional, cell-based. Put shortly: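 MCF-7 cells (2.5×10^6 per 100 mm dish) exposed to several compound concentrations for 16 h under 20% or 1% O2. Lysates run on 8% SDS-PAGE and blotted to nitrocellulose. Blocked in 5% milk, probed with anti-HIF-1α (1:1000) and β-actin (1:3000), then HRP secondary. Detected by chemiluminescence.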
(In general: In western blotting, separated proteins are transferred to a membrane and probed.)

Test [3] has as its system MCF7. Kind of test: Cytotoxicity against human MCF7 cells assessed as reduction in cell viability incubated for 72 hrs by MTT assay. It counts as functional, cell-based. Conditions: MCF7, 72 h. Put shortly:
(§1)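 Cells seeded overnight at 3.0×10^3 (A549), 5.0×10^3 (HT29) or 4.0×10^3 (MCF-7, MDA-MB-231) per well, then exposed to compound for 72 h. Medium replaced, MTT 0.5 mg/mL added for 4 h at 37 °C, cells lysed in DMSO, absorbance read at 570 nm. IC50 as mean ± SD, n = 3. Final DMSO below 1.0%.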
(Tetrazolium dyes change colour on reduction, which living cells bring about.)

The subject of a further test is MDA-MB-231. Kind of test: Cytotoxicity against human MDA-MB-231 cells assessed as reduction in cell viability incubated for 72 hrs by MTT assay. It counts as functional, cell-based. Conditions: MDA-MB-231, 72 h. An outline of the steps: as §1
The next test relates to A549. Briefly: Cytotoxicity against human A549 cells assessed as reduction in cell viability incubated for 72 hrs by MTT assay. It counts as functional, cell-based. Conditions: A549, 72 h. Put shortly: as §1
The nature of test [4]: Retardation factor of the compound.
The test system of another test is HT-29. Kind of test: Cytotoxicity against human HT-29 cells assessed as reduction in cell viability incubated for 72 hrs by MTT assay. Format: functional, cell-based. Conditions: HT-29, 72 h. Put shortly:
as §1

For test [5], the system named is MCF7. Briefly: Inhibition of hypoxia-induced HIF1 mRNA expression in human MCF7 cells incubated for 16 hrs by RT-PCR analysis. Format: functional, cell-based.
In test [6] the test system is MCF7. Kind of test: Cytotoxicity against human MCF7 cells assessed as reduction in cell viability incubated for 24 hrs by MTT assay. The conditions noted are these: MCF7, 24 h. Format: functional, cell-based. An outline of the steps:
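MCF-7 cells seeded at 8.0×10^3 per well and treated with compound for 24 h. MTT 0.5 mg/mL added for 4 h at 37 °C after medium exchange, then DMSO lysis and absorbance at 570 nm. IC50 as mean ± SD, n = 3.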

A short description of test [7]: Binding affinity to synthetic d(ACGTAGAACGT) dsDNA assessed as melting temperature at 2.5 uM by SYBR green I dye dependent differential scanning fluorimetry based thermal denaturation method (reference value: 44.2 +/- 1.0 degC). For orientation: In DSF a fluorescence change marks the thermal transition of the protein.
Test [8] can be described thus: Binding affinity to synthetic 5'-FAM-CCCTACGTATATGAAAATATACGTAGGG-BHQ1-3' dsDNA assessed as melting temperature at 2.5 uM by SYBR green I dye dependent differential scanning fluorimetry based thermal denaturation method (reference value: 70.7 +/- 0.0 degC).

`CC(C)[C@H]1C(=O)OC[C@@H](NC(=O)c2cnc3ccccc3n2)C(=O)N[C@@H](C)C(=O)N(C)[C@H]2CSC[C@@H](C(=O)N1C)N(C)C(=O)[C@H](C)NC(=O)[C@H](NC(=O)c1cnc3ccccc3n1)COC(=O)[C@H](C(C)C)N(C)C2=O`: the IC50 (commonly the concentration needed to halve the response being measured) came out at 2.4 nM in [1]; 9.7 nM in the test with MCF7 [3]; 8 nM in the test with MDA-MB-231; 16.2 nM in the test on A549; 16.2 nM in the test on HT-29. The inhibition entry in the test with MCF7 [2] was “Dose-dependent effect”. For the same compound, the Rm in test [4] stood at 0.2.
Turning to `CC(C)[C@@H]1C(=O)OC[C@H](NC(=O)c2cnc3ccccc3n2)C(=O)N[C@H](C)C(=O)N(C)[C@@H]2CSSC[C@H](C(=O)N1C)N(C)C(=O)[C@@H](C)NC(=O)[C@@H](NC(=O)c1cnc3ccccc3n1)COC(=O)[C@@H](C(C)C)N(C)C2=O`, the IC50 (in test [1]; in the test on MCF7 [6]) was > 100000 nM throughout. Also, the inhibition result in the test on MCF7 [2] and with MCF7 [5] was “inactive” each time. Moreover, the Rm in [4] stood at 0.15.
In the case of `CC(C)[C@H]1C(=O)OC[C@@H](NC(=O)c2cnc3ccccc3n2)C(=O)N[C@@H](C)C(=O)N(C)[C@H]2C/C=C\C[C@@H](C(=O)N1C)N(C)C(=O)[C@H](C)NC(=O)[C@H](NC(=O)c1cnc3ccccc3n1)COC(=O)[C@H](C(C)C)N(C)C2=O`, the IC50 was 1 nM in test [1]; 13.4 nM in the test on MCF7 [6]; 2.9 nM in the test with MCF7 [3]; 3.2 nM in the test on MDA-MB-231; 5.3 nM in the test on A549; 6.2 nM with HT-29. The inhibition result with MCF7 [2] is “Dose-dependent effect”. For the same compound, the Rm in [4] turned out to be 0.25. Also, the Tm (usually the temperature at which the thermal transition is half complete) in test [7] is 52.5 °C; in [8], 81.3 °C.
Regarding `CC(C)[C@H]1C(=O)OC[C@@H](NC(=O)c2nc3ccccc3cc2O)C(=O)N[C@@H](C)C(=O)N(C)[C@H]2C/C=C\C[C@@H](C(=O)N1C)N(C)C(=O)[C@H](C)NC(=O)[C@H](NC(=O)c1nc3ccccc3cc1O)COC(=O)[C@H](C(C)C)N(C)C2=O`, the IC50 in [1] was found to be 0.09 nM; in the test on MCF7 [3] it was 0.22 nM. Also, in the test on MCF7 [2], the inhibition entry is “Dose-dependent effect”. In addition, the Rm in test [4] worked out at 0.52. Besides, in [7], the Tm came out at 54.3 °C.
`CC(C)[C@H]1C(=O)OC[C@@H](NC(=O)c2cnc3ccccc3n2)C(=O)N[C@@H](C)C(=O)N(C)[C@H]2CCCC[C@@H](C(=O)N1C)N(C)C(=O)[C@H](C)NC(=O)[C@H](NC(=O)c1cnc3ccccc3n1)COC(=O)[C@H](C(C)C)N(C)C2=O`: the IC50 in test [1] came to 6.3 nM; in the test with MCF7 [6], 123 nM; with MCF7 [3] it was 23.5 nM; in the test on MDA-MB-231, 25.3 nM; in the test on A549, 71.9 nM; in the test with HT-29 it was 57.4 nM. The same compound gave a Rm in test [4] of 0.32.
For the compound `CC(C)[C@H]1C(=O)OC[C@@H](NC(=O)c2cnc3ccccc3n2)C(=O)N[C@@H](C)C(=O)N(C)[C@H]2C[Se]C[C@@H](C(=O)N1C)N(C)C(=O)[C@H](C)NC(=O)[C@H](NC(=O)c1cnc3ccccc3n1)COC(=O)[C@H](C(C)C)N(C)C2=O`, the IC50 is 2 nM in test [1]; 7.1 nM in the test with MCF7 [3]; 6.8 nM in the test on MDA-MB-231; 14.5 nM with A549; 11.7 nM in the test with HT-29. The inhibition result in the test with MCF7 [2] is “Dose-dependent effect”. This compound yielded a Rm in test [4] of 0.2.
